The source made the active and inactive calls.
Tests used:
hERG = hERG (Homo sapiens, UniProt Q12809); assay: Inhibition of human ERG at 10 uM by radioligand displacement assay
In short: (§1)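 LeadProfilingScreen panel of 68 in vitro enzyme and receptor assays. Compound tested at 10 μM in duplicate.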

[1] = tested on: Superoxide dismutase [Cu-Zn] (Homo sapiens), P00441 [G94A]; assay: Inhibition of SOD1 G93A mutant aggregation-induced cytotoxicity in human HeLa cells by cytotoxicity protection assay; format: cell-based
[2] = Half life in Sprague-Dawley rat at 1 mg/kg, po; format: ADME, organism-based; parameters: dose 1 mg/kg, route oral; conditions: in vivo
In short: (§2)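 Sprague-Dawley rats given a single 1 mg/kg bolus, intravenous or oral. Plasma PK parameters (AUC, dose-normalised AUC, half-life, clearance, Vss, Cmax, Tmax, oral bioavailability) derived from plasma levels.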

Homo sapiens [3] = species on record: Homo sapiens; assay: Inhibition of human dopamine […] receptor at 10 uM by radioligand displacement assay
In short: (§3)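 Single concentration of 10 μM, tested in duplicate as part of a contracted panel of 68 in vitro enzyme and receptor assays. The panel covers common adverse CNS, cardiovascular, pulmonary and genotoxic targets.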

[4] = target: Alpha-1B adrenergic receptor (Rattus norvegicus) (UniProt P15823); assay: Inhibition of rat adrenergic alpha1B receptor at 10 uM by radioligand displacement assay; in short: as §3
Homo sapiens [5] = species on record: Homo sapiens; assay: Inhibition of human nicotinic acetylcholine receptor bungarotoxin binding site at 10 uM by radioligand displacement assay
In short: (§4)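 Single concentration of 10 μM, tested in duplicate in a contract panel of 68 in vitro enzyme and receptor binding assays covering common adverse CNS, cardiovascular, pulmonary and genotoxic targets.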

Rattus norvegicus [6] = assay: Dose normalised AUC in Sprague-Dawley rat at 1 mg/kg, po; format: ADME, organism-based; parameters: dose 1 mg/kg, route oral; conditions: in vivo; in short: as §2
[7] = target: L-type calcium channel, dihydropyridine site (Rattus norvegicus, UniProt P22002+P27732+Q02485); assay: Inhibition of rat calcium channel L-type, dihydropyridine site at 10 uM by radioligand displacement assay; in short: as §3
[8] = target: Alpha-2A adrenergic receptor (Homo sapiens) (UniProt P08913); assay: Inhibition of human adrenergic alpha2A receptor at 10 uM by radioligand displacement assay; in short: as §1
Mus musculus [9] = assay: Neuroprotective activity in SOD1 G93A mutant B6SJL mouse ALS model assessed as life extension administered qd starting at 6 weeks of age throughout life
[10] = target: B1 bradykinin receptor (Homo sapiens) (UniProt P46663); assay: Inhibition of human bradykinin B1 receptor at 10 uM by radioligand displacement assay; in short: as §1
Rattus norvegicus [11] = species on record: Rattus norvegicus; assay: Inhibition of rat thyroid hormone receptor at 10 uM by radioligand displacement assay; in short: as §3
[12] = target: Histamine H1 receptor (Homo sapiens) (UniProt P35367); assay: Inhibition of human histamine H1 receptor at 10 uM by radioligand displacement assay; in short: as §3
[13] = target: Platelet-activating factor receptor (Homo sapiens) (UniProt P25105); assay: Inhibition of platelet activating factor receptor at 10 uM by radioligand displacement assay; in short: as §3
Rattus norvegicus [14] = species on record: Rattus norvegicus; assay: Inhibition of rat purinergic P2Y receptor at 10 uM by radioligand displacement assay; in short: as §3
[15] = target: Glucocorticoid receptor (Homo sapiens) (UniProt P04150); assay: Inhibition of human glucocorticoid receptor at 10 uM by radioligand displacement assay; in short: as §3
Cerebral cortex neuron = assay: Cytoprotection in rat Primary cortical neurons incubated for 24 hrs and measured 72 hrs post compound dose by cytotoxicity protection assay; format: functional, cell-based
In short: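 Primary cortical neurons from E18 Sprague-Dawley or Fischer 344 rat brain, dissociated with papain (2 mg/mL, 30 min, 37 °C), plated on poly-D-lysine at 20,000 cells/well, cultured 5 days (~90% neurons). Six-point dose response from 100 μM top, roughly one-third dilutions; 24 h pre-incubation, then MG132 100 nM. Viability read 48 h later by Calcein-AM (1 μM, 20 min, RT) fluorescence. Active = viability ≥5 SD above MG132 controls.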

[16] = target: Adenosine receptor A1 (Homo sapiens) (UniProt P30542); assay: Inhibition of human adenosine A1 receptor at 10 uM by radioligand displacement assay; in short: as §1
[17] = target: 5-hydroxytryptamine receptor 1A (Homo sapiens) (UniProt P08908); assay: Inhibition of human 5HT1A receptor at 10 uM by radioligand displacement assay; in short: as §1
Rattus norvegicus [18] = species on record: Rattus norvegicus; assay: Inhibition of rat kainate receptor glutamate binding site at 10 uM by radioligand displacement assay; in short: as §3
[19] = target: Epidermal growth factor receptor (Homo sapiens) (UniProt P00533); assay: Inhibition of human epidermal growth factor receptor at 10 uM by radioligand displacement assay; in short: as §3
[20] = target: Endothelin-1 receptor (Homo sapiens) (UniProt P25101); assay: Inhibition of human endothelin ETA at 10 uM by radioligand displacement assay; in short: as §3
[21] = target: Cysteinyl leukotriene receptor 1 (Homo sapiens) (UniProt Q9Y271); assay: Inhibition of human cysteinyl CysLT1 receptor at 10 uM by radioligand displacement assay; in short: as §1
Mus musculus [22] = assay: Neuroprotective activity in SOD1 G93A mutant B6SJL mouse ALS model assessed as life extension at 20 mg/kg administered qd for 1 week (reference value: 125.7 +/- 4.9 days); format: functional
[23] = tested on: Superoxide dismutase [Cu-Zn] (Homo sapiens), P00441 [G94A]; assay: Inhibition of SOD1 G93A mutant aggregation-induced cytotoxicity in human SH-SY5Y cells by cytotoxicity protection assay; format: cell-based
[24] = target: Muscarinic acetylcholine receptor M3 (Homo sapiens) (UniProt P20309); assay: Inhibition of human muscarinic M3 receptor at 10 uM by radioligand displacement assay; in short: as §3
[25] = target: Histamine H3 receptor (Homo sapiens) (UniProt Q9Y5N1); assay: Inhibition of human histamine H3 receptor at 10 uM by radioligand displacement assay; in short: as §3
[26] = Plasma concentration in B6SJL mouse at 300 mg/kg after 24 hrs by mass spectrometry; format: ADME, organism-based; parameters: dose 300 mg/kg
In short: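 B6SJL mice were given a single 300 mg/kg intraperitoneal bolus. Blood and brain were collected at 0, 1, 3, 6, 12 and 24 h, flash-frozen in liquid nitrogen and stored at -80 °C. Samples were analyzed by mass spectrometry with ESI ionization in MRM mode.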

[27] = tested on: Superoxide dismutase [Cu-Zn] (Homo sapiens), P00441 [G94A]; assay: Inhibition of SOD1 G93A mutant aggregation-induced cytotoxicity in rat PC12 cells assessed as cell viability incubated for 24 hrs and measured 72 hrs post compound dose by cytotoxicity protection assay; format: cell-based; conditions: PC-12
In short: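 PC12 cells expressing G93A SOD1-YFP fusion seeded 15000 cells/well, grown 24 h before dosing. 12-point dose response, top 32 μM, twofold dilutions. After 24 h, MG132 added (100 nM final). Viability measured 48 h later with Calcein-AM (1 μM final, 20 min, room temperature) fluorescence. EC50 derived from dose-response.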

[28] = target: Neuropeptide Y receptor type 2 (Homo sapiens) (UniProt P49146); assay: Inhibition of human Neuropeptide Y Y2 receptor at 10 uM by radioligand displacement assay; in short: as §4
[29] = Clearance in Sprague-Dawley rat at 1 mg/kg, iv; format: ADME, organism-based; parameters: dose 1 mg/kg, route intravenous; conditions: in vivo; in short: as §2
Mus musculus [30] = assay: Neuroprotective activity in SOD1 G93A mutant B6SJL mouse ALS model assessed as life extension at 20 mg/kg administered qd for 1 week relative to untreated control; format: functional

Sequence of Superoxide dismutase [Cu-Zn] (Homo sapiens), P00441 [G94A] (P00441 whole entry G94A, the tested form may be a part): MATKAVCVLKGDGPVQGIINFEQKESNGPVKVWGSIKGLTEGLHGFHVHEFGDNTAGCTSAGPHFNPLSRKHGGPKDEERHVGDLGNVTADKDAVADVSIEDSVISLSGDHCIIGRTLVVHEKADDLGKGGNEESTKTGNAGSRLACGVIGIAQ
Sequence of Histamine H3 receptor (Homo sapiens) (Q9Y5N1 whole entry): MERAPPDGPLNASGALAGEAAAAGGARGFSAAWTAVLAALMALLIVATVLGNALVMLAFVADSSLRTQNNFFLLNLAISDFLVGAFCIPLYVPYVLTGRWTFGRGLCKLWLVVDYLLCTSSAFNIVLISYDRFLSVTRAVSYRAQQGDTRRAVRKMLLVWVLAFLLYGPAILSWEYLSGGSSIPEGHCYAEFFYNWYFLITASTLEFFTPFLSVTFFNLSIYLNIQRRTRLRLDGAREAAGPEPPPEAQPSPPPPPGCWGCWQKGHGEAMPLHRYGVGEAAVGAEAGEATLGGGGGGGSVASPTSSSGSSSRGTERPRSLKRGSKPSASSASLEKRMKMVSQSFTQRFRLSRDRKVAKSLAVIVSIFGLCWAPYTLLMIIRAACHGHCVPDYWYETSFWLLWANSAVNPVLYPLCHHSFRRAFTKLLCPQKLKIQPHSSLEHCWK
Sequence of Platelet-activating factor receptor (Homo sapiens) (P25105 whole entry): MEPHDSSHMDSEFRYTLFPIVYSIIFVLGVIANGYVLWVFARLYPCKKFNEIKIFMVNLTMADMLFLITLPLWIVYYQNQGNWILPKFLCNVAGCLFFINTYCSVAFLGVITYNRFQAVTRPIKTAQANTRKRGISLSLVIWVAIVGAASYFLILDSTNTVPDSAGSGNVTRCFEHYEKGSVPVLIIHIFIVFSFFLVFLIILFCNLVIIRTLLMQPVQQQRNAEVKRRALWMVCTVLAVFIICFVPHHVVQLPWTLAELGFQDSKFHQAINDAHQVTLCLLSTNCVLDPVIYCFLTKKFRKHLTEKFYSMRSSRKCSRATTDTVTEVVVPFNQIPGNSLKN
Sequence of Adenosine receptor A1 (Homo sapiens) (P30542 whole entry): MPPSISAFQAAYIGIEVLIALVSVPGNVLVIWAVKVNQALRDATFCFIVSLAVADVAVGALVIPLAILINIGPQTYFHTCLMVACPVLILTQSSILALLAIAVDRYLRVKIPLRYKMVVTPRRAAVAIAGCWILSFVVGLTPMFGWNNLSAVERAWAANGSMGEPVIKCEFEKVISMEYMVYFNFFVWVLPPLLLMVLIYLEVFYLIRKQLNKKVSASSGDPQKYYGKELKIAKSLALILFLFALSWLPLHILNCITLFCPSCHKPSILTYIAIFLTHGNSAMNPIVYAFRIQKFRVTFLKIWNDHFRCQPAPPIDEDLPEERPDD
Sequence of Endothelin-1 receptor (Homo sapiens) (P25101 whole entry): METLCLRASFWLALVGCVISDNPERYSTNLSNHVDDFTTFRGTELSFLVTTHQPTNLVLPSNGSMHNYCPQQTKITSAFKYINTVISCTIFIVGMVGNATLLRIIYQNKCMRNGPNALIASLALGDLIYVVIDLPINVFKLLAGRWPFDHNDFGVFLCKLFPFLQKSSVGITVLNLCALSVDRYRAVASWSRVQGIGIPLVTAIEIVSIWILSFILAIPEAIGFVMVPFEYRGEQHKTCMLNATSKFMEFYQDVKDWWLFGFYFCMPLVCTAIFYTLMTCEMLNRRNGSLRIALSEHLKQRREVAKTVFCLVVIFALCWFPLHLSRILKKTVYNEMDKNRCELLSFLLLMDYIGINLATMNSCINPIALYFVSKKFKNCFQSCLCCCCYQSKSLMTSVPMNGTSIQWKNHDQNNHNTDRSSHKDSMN
Sequence of Glucocorticoid receptor (Homo sapiens) (P04150 whole entry): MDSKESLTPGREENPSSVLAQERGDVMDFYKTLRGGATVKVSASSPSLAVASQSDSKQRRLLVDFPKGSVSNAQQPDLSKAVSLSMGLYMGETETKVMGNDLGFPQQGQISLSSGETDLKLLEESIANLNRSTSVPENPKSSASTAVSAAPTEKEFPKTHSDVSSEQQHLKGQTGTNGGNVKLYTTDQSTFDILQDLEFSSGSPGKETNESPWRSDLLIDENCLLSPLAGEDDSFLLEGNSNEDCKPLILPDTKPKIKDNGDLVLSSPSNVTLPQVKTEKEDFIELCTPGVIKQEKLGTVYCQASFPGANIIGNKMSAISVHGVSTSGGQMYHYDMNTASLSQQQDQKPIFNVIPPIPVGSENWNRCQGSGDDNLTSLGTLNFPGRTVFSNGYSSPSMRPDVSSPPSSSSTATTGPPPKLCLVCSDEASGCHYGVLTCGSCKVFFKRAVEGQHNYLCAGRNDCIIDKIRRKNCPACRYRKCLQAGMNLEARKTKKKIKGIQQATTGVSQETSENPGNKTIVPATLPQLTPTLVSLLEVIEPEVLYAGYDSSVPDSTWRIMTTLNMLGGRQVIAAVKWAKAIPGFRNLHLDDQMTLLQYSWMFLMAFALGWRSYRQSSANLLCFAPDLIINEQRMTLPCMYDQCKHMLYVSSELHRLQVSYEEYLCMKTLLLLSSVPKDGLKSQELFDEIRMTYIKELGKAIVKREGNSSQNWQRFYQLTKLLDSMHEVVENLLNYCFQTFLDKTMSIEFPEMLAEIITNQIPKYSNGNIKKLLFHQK
Sequence of Neuropeptide Y receptor type 2 (Homo sapiens) (P49146 whole entry): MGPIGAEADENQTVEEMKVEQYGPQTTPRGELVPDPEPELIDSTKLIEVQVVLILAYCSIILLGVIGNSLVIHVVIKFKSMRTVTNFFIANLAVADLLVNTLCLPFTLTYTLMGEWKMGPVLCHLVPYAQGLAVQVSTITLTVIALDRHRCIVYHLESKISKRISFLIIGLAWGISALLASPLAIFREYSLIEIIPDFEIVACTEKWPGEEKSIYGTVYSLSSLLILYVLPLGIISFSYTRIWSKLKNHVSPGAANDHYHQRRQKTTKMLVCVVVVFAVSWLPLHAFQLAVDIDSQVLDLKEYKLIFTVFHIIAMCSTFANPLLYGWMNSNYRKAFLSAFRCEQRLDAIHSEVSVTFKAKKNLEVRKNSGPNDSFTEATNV
Sequence of Epidermal growth factor receptor (Homo sapiens) (P00533 whole entry): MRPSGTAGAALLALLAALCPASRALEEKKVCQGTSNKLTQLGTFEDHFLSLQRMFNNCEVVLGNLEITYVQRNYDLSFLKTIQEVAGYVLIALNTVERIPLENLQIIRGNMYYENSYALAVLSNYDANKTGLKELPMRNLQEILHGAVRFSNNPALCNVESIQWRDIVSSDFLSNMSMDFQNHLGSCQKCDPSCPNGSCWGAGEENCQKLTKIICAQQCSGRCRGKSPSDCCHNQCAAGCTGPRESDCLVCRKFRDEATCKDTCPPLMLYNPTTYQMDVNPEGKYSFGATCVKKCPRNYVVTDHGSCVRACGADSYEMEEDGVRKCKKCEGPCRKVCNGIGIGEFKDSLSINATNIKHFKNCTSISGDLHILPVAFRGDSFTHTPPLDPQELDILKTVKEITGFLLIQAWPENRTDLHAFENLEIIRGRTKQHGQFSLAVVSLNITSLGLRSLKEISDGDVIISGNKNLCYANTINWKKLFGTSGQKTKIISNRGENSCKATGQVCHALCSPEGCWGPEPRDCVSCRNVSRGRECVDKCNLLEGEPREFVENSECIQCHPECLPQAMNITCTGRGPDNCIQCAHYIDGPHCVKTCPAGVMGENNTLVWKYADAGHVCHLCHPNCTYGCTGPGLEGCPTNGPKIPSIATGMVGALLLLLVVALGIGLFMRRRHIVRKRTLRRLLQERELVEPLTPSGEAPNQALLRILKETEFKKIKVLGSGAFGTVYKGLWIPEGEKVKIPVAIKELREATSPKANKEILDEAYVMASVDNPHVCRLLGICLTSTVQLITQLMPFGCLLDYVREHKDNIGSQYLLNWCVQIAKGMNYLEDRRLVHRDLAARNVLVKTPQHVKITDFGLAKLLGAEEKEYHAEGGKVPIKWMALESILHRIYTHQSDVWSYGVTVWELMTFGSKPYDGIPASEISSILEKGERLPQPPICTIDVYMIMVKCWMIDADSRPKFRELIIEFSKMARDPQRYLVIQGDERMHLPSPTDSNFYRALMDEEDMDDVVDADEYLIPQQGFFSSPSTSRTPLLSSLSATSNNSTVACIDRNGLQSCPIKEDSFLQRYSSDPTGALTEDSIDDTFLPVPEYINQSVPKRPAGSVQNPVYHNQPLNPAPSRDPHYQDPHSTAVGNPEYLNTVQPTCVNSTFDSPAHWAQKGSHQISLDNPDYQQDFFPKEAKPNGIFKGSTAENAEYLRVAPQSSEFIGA
Sequence of Alpha-1B adrenergic receptor (Rattus norvegicus) (P15823 whole entry): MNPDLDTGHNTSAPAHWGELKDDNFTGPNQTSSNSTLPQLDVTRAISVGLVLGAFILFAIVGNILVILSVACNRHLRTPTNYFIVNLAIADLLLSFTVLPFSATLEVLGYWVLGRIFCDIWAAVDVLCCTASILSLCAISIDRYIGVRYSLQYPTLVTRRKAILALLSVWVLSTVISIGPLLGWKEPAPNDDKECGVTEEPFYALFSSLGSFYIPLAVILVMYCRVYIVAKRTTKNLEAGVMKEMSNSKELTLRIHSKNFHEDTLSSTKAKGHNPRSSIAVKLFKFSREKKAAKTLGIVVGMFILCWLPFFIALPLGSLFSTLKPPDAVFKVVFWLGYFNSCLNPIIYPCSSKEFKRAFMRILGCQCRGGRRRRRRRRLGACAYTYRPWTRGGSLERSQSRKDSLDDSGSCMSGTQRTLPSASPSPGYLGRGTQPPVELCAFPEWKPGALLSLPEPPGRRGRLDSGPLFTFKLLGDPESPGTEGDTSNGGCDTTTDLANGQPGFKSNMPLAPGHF
Sequence of B1 bradykinin receptor (Homo sapiens) (P46663 whole entry): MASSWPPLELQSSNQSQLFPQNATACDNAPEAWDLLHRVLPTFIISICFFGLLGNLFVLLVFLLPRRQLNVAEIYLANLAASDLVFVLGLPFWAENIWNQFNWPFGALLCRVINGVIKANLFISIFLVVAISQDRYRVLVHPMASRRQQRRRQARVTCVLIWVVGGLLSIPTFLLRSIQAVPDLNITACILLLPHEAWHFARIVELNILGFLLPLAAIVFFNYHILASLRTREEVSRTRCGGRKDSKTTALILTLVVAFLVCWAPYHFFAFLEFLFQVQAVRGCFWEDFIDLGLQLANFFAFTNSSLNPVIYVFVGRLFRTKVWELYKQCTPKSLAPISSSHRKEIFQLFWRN

O=c1cc(COc2cc(Cl)cc(Cl)c2)[nH][nH]1
inhibition at 10 µM (hERG): -7%
inhibition [1]: Active
half-life [2]: 3.6 h
inhibition (Homo sapiens [3]): 14%
inhibition [4]: 0%
inhibition (Homo sapiens [5]): 6%
AUC/dose (Rattus norvegicus [6]): 50 ng·h/mL/mg/kg
inhibition at 10 µM [7]: -5%
inhibition [8]: 8%
Activity (Mus musculus [9]): Dose-dependent effect
inhibition [10]: 5%
inhibition (Rattus norvegicus [11]): 10%
inhibition [12]: 1%
inhibition [13]: -1%
inhibition (Rattus norvegicus [14]): 5%
inhibition [15]: 4%
Activity (Cerebral cortex neuron): Active
inhibition [16]: 15%
inhibition [17]: -6%
inhibition (Rattus norvegicus [18]): 24%
inhibition [19]: 5%
inhibition [20]: 3%
inhibition [21]: 0%
Survival (Mus musculus [22]): 142.5 days
inhibition [23]: Active
inhibition [24]: -4%
inhibition [25]: 15%
concentration at 24 h [26]: 6.5 µM
Activity [27]: 100%
inhibition [28]: 6%
clearance [29]: 92 mL/min/kg
Activity (Mus musculus [30]): 13.3%
